The source of these data is PubChem BioAssay AID493187 (Sanford-Burnham Center for Chemical Genomics, 2011).

SMILES strings stand for the structures. Hit rate of the full screen: of about 340,000 compounds, about 190 (0.056%) were called active. This excerpt belongs to a sample that is enriched for actives. Values without a mark were called inactive.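 Rule for the calls: active = activation of 40% or more at 20 µM, a change of -40% or lower; inactive = the rest.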

Hexokinase HKDC1 (Homo sapiens), sequence (Q2TB90 whole entry, looked up): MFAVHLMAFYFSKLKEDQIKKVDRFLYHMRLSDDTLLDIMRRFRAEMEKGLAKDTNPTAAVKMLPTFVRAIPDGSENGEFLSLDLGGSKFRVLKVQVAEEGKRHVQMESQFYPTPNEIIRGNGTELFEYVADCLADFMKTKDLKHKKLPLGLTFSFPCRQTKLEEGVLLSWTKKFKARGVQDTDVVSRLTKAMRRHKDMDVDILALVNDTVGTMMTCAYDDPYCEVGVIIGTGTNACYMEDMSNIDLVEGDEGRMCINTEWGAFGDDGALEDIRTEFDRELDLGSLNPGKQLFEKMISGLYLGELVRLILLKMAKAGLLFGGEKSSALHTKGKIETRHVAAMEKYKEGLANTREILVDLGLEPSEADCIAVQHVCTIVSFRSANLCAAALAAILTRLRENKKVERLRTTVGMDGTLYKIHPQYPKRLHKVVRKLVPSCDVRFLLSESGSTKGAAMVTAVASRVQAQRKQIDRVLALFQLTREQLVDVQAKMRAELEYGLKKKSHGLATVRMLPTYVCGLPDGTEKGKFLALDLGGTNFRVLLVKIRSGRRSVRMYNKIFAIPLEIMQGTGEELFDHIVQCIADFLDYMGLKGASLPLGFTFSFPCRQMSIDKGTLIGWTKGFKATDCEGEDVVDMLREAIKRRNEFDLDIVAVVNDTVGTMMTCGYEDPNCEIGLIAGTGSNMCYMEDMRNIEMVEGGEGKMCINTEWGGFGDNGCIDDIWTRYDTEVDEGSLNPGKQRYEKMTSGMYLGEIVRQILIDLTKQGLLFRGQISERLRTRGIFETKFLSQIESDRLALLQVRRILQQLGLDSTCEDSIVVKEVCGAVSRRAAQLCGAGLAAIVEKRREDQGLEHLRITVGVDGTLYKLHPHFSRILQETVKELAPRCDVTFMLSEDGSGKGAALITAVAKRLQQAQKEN

In the test the target is Hexokinase HKDC1 (Homo sapiens) (UniProt Q2TB90). Briefly: enhancers of human HKDC1 enzyme activity – biochemical, fluorescence, uHTS, primary screen (AID 493187). Particulars: recombinant HKDC1, G6PDH/diaphorase resazurin fluorescence; at 20 µM; stronger effect = lower value. The method, boiled down:
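Material: in-house human HKDC1 enzyme, G6PDH and diaphorase coupling enzymes | Quantity: HKDC1 at 5 µg/mL final | Medium: Tris buffer at pH 8.0 containing MgCl2 | Compound dosing: 20 µM single dose | Schedule: 90 min reaction at room temperature, dark | Measured by: Resorufin fluorescence, 525/613 nm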
Consider `C[N+](C)(CCCCCC[N+](C)(C)CCCN1C(=O)c2cccc3cccc(c23)C1=O)CCCN1C(=O)c2cccc3cccc(c23)C1=O`, for which the activity change, negative = activation was -66.9% (active).

On to `COc1ccc(NC(=O)CSc2ccc(-c3ccco3)nn2)c(OC)c1`, for which the activity change, negative = activation was 47.3%. Take `CCCc1nc2oc3c(OCC)ncnc3c2c2c1COC(C)(C)C2`: the activity change, negative = activation is 37.7%.

As to `O=C1C(Cl)=C(Oc2ccccc2)C(=O)c2ccccc21`, the activity change, negative = activation was 65.2%. The figure for `CN1c2ccc(C=O)c3c(C=O)ccc(c23)N(C)C1(C)C` is 36.4%. The figure for `O=c1ccc2c(-c3ccccc3S(=O)(=O)O)c3ccc(O)c(O)c3oc-2c1O` is 38.4%. Under `CCc1ccc2c(c1)C1(NN=C(c3ccccc3)S1)C(=O)N2` (stereo not drawn) stands -48.1% (active); under `CC(C)(C)Nc1c(N)c(=O)oc2ccccc12`, 44.6%; under `O=C(c1cccnc1)N(c1cc2sc(=O)oc2c2ccccc12)S(=O)(=O)c1ccccc1`, 38.2%. In the case of `CCn1cc(C(=O)NCc2ccc3c(c2)OCO3)c2cc(OC)c(OC)cc2c1=O`, the activity change, negative = activation is 37.8%. The figure for `CC(=O)N(C1=C(Cl)C(=O)c2ccccc2C1=O)c1ccc(C(=O)O)cc1` is 52.2%; for `COc1ccc(C(CCN(Cc2ccc(OC)c(OC)c2)C(=O)CCl)c2ccccc2)cc1` (stereo not drawn) it is 35.4%; for `Nc1ccc2nc3c(=O)[nH]c(=S)[nH]c3nc2c1` it is 69.9%. The figure for `O=C(CSc1cccc2cccnc12)N/N=C/c1cccnc1` is -52.6% (active); for `CCOC(=O)CSc1nc2ccc(C)cc2n2cnnc12` it is 53%. The figure for `Cc1ccc2oc(=O)c3cnn(CC(=O)N4CCCCCC4)c3c2c1` is -44.7% (active); for `O=C(NC1=CC(=O)c2ccccc2C1=O)c1ccccc1` it is 54.1%. Take `CCC(=C/c1sc2ccc3ccccc3c2[n+]1C)/C=C1\Sc2ccc3ccccc3c2N1C`: the activity change, negative = activation was 45%. In the case of `Cc1cc(C2=NNC(=Nc3ccc(S(=O)(=O)N4CCOCC4)cc3)SC2)c(C)n1CC1CCCO1` (stereo not drawn), the activity change, negative = activation was -70% (active). In the case of `CCOC(=O)C1=C(c2ccc(OC)cc2)C(=O)c2ccccc2C1=O`, the activity change, negative = activation was 81.4%. `Cc1ccc(Nc2nc(-c3sc(NC(=O)c4ccccc4)nc3C)cs2)cc1`: the activity change, negative = activation was -77.6% (active). As for `O=c1[nH]c2ccccc2n2c(-c3ccccc3)nnc12`, the activity change, negative = activation was 46.7%.

With `Clc1cccc(N=C2NN=C(c3ccc4c(c3)OCCO4)CS2)c1`, the activity change, negative = activation is -169% (active).

Consider `O=S(=O)(Nc1ccc(O)c2ccccc12)c1ccc(OC(F)(F)F)cc1`, for which the activity change, negative = activation was 52%. The figure for `CC(=O)/C(=N\Nc1ccc(Cl)cc1Cl)Sc1cccc2cccnc12` is -40.8% (active). The figure for `COc1ccc2c(c1)c(=Cc1ccc(N(C)C)cc1)c1cc(-c3ccccc3)[n+](C)n12` is 43.2%. Under `Cc1cc(C(=O)CCl)c(C)n1CC1COc2ccccc2O1` (stereo not drawn) stands 38.2%.

For `COc1ccc(N(CC(=O)N/N=C/c2cccc3c2OCCO3)S(=O)(=O)c2ccc(NC(C)=O)cc2)cc1`, the activity change, negative = activation is 38.1%.
